DAGLB inh – DAGLB lipase inhibitors, primary screen, biochemical, fluorescence, HTS | HEK293T DAGLB membrane lysate, EnzChek fluorogenic substrate | actives 0.059% (n = 340,000) | inhibition, % at 5.17 µM | AID 504411, 2011; in the data active = inhibition above about 34%;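 note: 0% = enzyme with vehicle and 100% = wells lacking enzyme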
ANO1 block – TMEM16A chloride channel inhibitors, primary screen, cell-based, HTS; HEK293 TMEM16A/YFP iodide influx fluorescence, ionomycin; normalized B-score (activity score, 25-100; higher = stronger inhibition) at 10 µM; actives 1.2% (n = 310,000);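 active = ratio plate-corrected score three or more library SD toward inhibition, starting fluorescence score within five deviations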;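 note: score derived from kinetic fluorescence span divided by baseline fluorescence per well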
MT1-MMP act inh – blockers of MT1-MMP proenzyme processing, primary screen, HT1080 RFP-PRO-GFP cells, GFP/RFP fluorescence | GFP/RFP ratio fluorescence, overnight; percent of plate control window, DMSO zero | GFP/RFP ratio change, % at 20 µM | actives 0.061% (n = 360,000);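 active = GFP/RFP ratio change of at least 30% with cell ATP level not reduced by more than half and red fluorescence within 50% of control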
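Compound: 20 µM single dose, 1% DMSO / System: HT1080 RFP-PRO-GFP cells / Controls: DMSO and RFP-L50D-GFP cell wells / Read-out basis: GFP/RFP fluorescence ratio / Schedule: overnight compound exposure at 37 °C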
ANO1 activ – TMEM16A chloride channel activators or potentiators, primary screen, cell-based, HTS | Anoctamin-1 (Mus musculus), Q8BHY3 | HEK293 TMEM16A/YFP-H148Q/I152L, iodide quench fluorescence; hits give low values | B-score at 10 µM | actives 0.3% (n = 340,000);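 active = fluorescence-ratio B-score plate-corrected deviation score at least 3 library SD below zero, with starting fluorescence score within 5 deviations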;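 note: channel opened by trigger with iodide after compound preincubation; score built on the fluorescence ratio of max minus min over baseline; more negative score means more quench and so TMEM16A activation or potentiation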
TMEM16A reconf – TMEM16A chloride channel inhibitors, confirmation, cell-based, re-confirmation. shares compounds with ANO1 block. HEK293 TMEM16A/YFP-H148Q, iodide quench fluorescence; ionomycin added to raise cell calcium. inhibition, % at 10 µM. actives 39% (n = 2,300);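 active = mean duplicate percent inhibition, scaled so buffer wells are 0 and the reference blocker 100, over three buffer SD above buffer mean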
TMEM16A Ca cntr – calcium mobilization in TMEM16A/YFP HEK293 cells, confirmation, counter-screen for TMEM16A inhibitor project. actives 2% (n = 2,300). shares compounds with ANO1 block. calcium response (% of ionomycin), % at 10 µM. AID 652231, 2013. Fluo4 calcium mobilization;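 active = duplicate-averaged calcium signal over 20% of the ionomycin maximum, relative to buffer baseline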;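 note: each well's signal is peak minus trough fluorescence divided by its pre-addition baseline; 0% = buffer wells and 100% = ionomycin wells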
YFP-HEK293 quench – iodide YFP quench changes in parental YFP-HEK293, counter-screen for TMEM16A inhibitor project, cell-based; ionomycin; YFP ratio F(max-min)/F0 at 10 µM; AID 652233, 2013; shares compounds with ANO1 block; 2,300 tested, under 10 active;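 active = yellow fluorescent protein signal ratio exceeding the buffer control mean by over 5 SD of those controls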;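 note: ratio is mean of duplicate wells from kinetic YFP trace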
ClC-1 inh – ClC-1 chloride channel inhibition, selectivity assay for TMEM16A inhibitor project, cell-based, voltage-dependent ClC-1 | ratio percent, % at 10 µM | 2,300 tested, under 10 active | AID 652236, 2013 | shares compounds with ANO1 block | CHO ClC-1-YFP, iodide influx fluorescence quench; iodide control reads 0, buffer control 100;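 active = duplicate-mean ratio percent above the mean of iodide-only control wells, which defines zero, plus 5 of their SD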;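 note: higher percent means stronger block of ClC-1 iodide influx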
Target sequence (P35524 whole entry, looked up): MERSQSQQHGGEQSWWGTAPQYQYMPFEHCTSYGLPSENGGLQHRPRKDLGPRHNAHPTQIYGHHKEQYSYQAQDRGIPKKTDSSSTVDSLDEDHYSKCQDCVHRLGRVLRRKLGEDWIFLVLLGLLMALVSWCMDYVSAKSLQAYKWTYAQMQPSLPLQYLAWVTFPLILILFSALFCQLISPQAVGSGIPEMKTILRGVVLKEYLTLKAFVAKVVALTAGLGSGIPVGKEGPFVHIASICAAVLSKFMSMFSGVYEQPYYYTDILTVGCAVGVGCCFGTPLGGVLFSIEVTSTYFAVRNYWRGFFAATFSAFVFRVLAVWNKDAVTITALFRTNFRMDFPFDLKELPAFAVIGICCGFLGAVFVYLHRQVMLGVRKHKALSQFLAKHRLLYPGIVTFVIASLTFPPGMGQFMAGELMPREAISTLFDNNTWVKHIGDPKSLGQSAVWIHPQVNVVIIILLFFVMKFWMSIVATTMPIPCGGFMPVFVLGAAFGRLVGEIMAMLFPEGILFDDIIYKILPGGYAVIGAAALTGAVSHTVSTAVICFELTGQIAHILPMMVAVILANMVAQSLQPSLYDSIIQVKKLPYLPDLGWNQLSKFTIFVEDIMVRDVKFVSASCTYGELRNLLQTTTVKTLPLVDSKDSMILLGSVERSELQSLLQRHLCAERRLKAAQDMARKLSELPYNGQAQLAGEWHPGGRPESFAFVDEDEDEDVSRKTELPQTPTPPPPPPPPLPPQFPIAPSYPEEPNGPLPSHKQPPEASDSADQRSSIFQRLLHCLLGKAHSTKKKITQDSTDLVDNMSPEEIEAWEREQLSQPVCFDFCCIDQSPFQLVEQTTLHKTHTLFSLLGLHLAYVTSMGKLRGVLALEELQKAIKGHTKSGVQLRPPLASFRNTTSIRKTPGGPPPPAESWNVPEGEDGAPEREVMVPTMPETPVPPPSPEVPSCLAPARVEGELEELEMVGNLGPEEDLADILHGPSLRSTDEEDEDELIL
The depositor's hits bear a star; i = inactive; / = not tested or not shown. An excerpt weighted towards active compounds, which were near 1.3% of everything screened.

SMILES | DAGLB inh | ANO1 block | MT1-MMP act inh | ANO1 activ | TMEM16A reconf | TMEM16A Ca cntr | YFP-HEK293 quench | ClC-1 inh
Cc1cc(OCC(=O)Nc2ccncc2)ccc1Cl | -4 | 25* | 2 | i | 27%* | i | -0.94 | -15
CC(C)Cc1csc(NC(=O)c2ccc(Br)cc2)c1C(=O)O | 2 | 100* | -1 | i | i | i | -1.2 | -14
CN(C(=O)CN1C(=O)NC(c2ccccc2)(c2ccccc2)C1=O)C1CCS(=O)(=O)C1 (stereo not given) | -3 | / | 2 | i | / | / | / | /
COc1ccc(CCNC(=O)CCN2C(=O)COc3ccc(C)cc32)cc1OC | 1 | i | 6 | i | / | / | / | /
CN(c1cccc(NC(=O)CSc2ccc(Cl)cc2)c1)S(C)(=O)=O | -3 | 100* | -7 | i | 28%* | i | -0.97 | -4
CC(=O)Nc1ccc(NC(=O)c2ccc(CN3CCc4ccccc4C3)cc2)cc1 | -1 | i | 5 | i | / | / | / | /
O=C(COc1ccc2ccccc2c1)Nc1ccc(Br)cc1C(=O)O | 9 | 100* | -2 | i | 42%* | i | -0.68 | 3
Cc1ccc(-n2c(C)cc(C(=O)CSc3nncs3)c2C)cc1 | -1 | 100* | 1 | i | 50%* | i | -0.9 | -18
CCCCOc1ccc(Cl)cc1CSc1nnc(CC)n1N | -2 | 25* | -1 | i | i | i | -0.96 | 11
O=C1CC(c2ccccc2)c2cc(O)ccc2O1 (stereo not given) | -5 | i | 6 | i | / | / | / | /
Cc1ccc(C2Nc3ccccc3NC3=C2C(=O)CC(C)(C)C3)c(O)c1 (stereo not given) | -2 | i | 5 | i | / | / | / | /
CC(C)Oc1ncnc2c1[nH]c1ccccc12 | -2 | 25* | 5 | i | i | i | -0.99 | -10
Cc1ccc(OCC(=O)Nc2ccc(N3CCCC3)cc2)cc1C | 11 | i | 6 | i | / | / | / | /
O=C(O)CSc1nnc(Cn2c(=O)sc3ccccc32)n1-c1cccc(Cl)c1 | 2 | i | 0 | i | / | / | / | /
CN(CC(=O)NCc1ccc2c(c1)OCO2)S(=O)(=O)c1ccc(F)cc1 | 1 | i | 3 | i | / | / | / | /
O=C1NC[C@@H](CCCCN2C[C@H](Cc3ccc(O)cc3)N(CCc3ccccc3)C(=O)C2=O)N(CCc2ccc(O)cc2)C1=O | / | / | 0 | / | / | / | / | /
CCOC(=O)N1CCN(c2ccnc3cc(Cl)ccc23)CC1 | -2 | i | -1 | i | / | / | / | /
O=S(=O)([N-]c1nc2ccccc2nc1-[n+]1ccccc1)c1ccccc1 | -2 | i | 6 | i | / | / | / | /
COc1ccc2nc(SCC(=O)O)nc(C)c2c1 | 1 | i | 18 | i | / | / | / | /
NC(=O)C1CCN(CC(=O)Nc2cc(Cl)ccc2Oc2ccccc2)CC1 | 2 | i | 3 | i | / | / | / | /
O=C(O)CCCN1C(=O)/C(=C\c2ccc(-c3nc4ccccc4s3)o2)SC1=S | 1 | 25* | -20 | i | 24%* | i | -1.1 | -10
Cc1ccc(S(=O)(=O)N(C)C[C@@H]2OCc3cnnn3CCCC(=O)N([C@H](C)CO)C[C@@H]2C)cc1 | -1 | / | 6 | / | / | / | / | /
CCOC=C1C(=O)N(C(C)=O)c2cc(OC)c(OC)cc21 | 1 | / | 2 | i | / | / | / | /
Cc1nnsc1C(=O)NC1CCCc2c1cnn2-c1ccc(C(C)(C)C)cc1 (stereo not given) | -4 | 25* | 9 | i | 20%* | i | -1.2 | -14
CN(CC(=O)Nc1ccccc1Cl)C(=O)C1CCN(C(=O)c2ccc(F)cc2)CC1 | 0 | / | 4 | i | / | / | / | /
SMILES | DAGLB inh | ANO1 block | MT1-MMP act inh | ANO1 activ | TMEM16A reconf | TMEM16A Ca cntr | YFP-HEK293 quench | ClC-1 inh
Cc1oc2cc([N+](=O)[O-])c(O)c([N+](=O)[O-])c2c1C(=O)c1ccc(Cl)cc1 | 31 | 25* | 8 | i | 32%* | i | -0.88 | -16
COc1ccc2c(c1)CCc1c(C(=O)NC3CCCCC3)noc1-2 | -5 | 100* | -4 | i | i | i | -0.84 | -4
CCCCNC(=O)c1sc(=S)n2c1[nH]c(=O)c1ccccc12 | 24 | 100* | -3 | i | 56%* | i | -0.93 | -25
O=C(NC(=S)NC1CCCC1)c1ccccc1 | -4 | i | 0 | i | / | / | / | /
CCOC(=O)CC1=CCc2c1ccc(OC)c2OC | -3 | / | 0 | i | / | / | / | /
COc1ccc(Cc2c(C(C)(C)C)nc3c(C)cc(Br)cn23)c(C)c1 | / | / | -1 | / | / | / | / | /
Cc1nnsc1C(=O)NC1CCCc2c1cnn2-c1ccccc1F (stereo not given) | 0 | 100* | 10 | i | i | i | -1.3 | -6
CCCN(CC(=O)Nc1ccccc1OC)C(=O)c1ccc(S(=O)(=O)Nc2ccccc2OC)cc1 | 3 | / | 3 | i | / | / | / | /
CN1CCN(C2CCCCCC2)CC1 | 2 | 25* | -1 | i | i | i | -0.8 | -10
CCCS(=O)(=O)NC(=O)C1(C)CCN(C(=O)c2cccc(C(F)(F)F)c2)C1 (stereo not given) | / | / | 10 | / | / | / | / | /
Cc1ccc(NC(=O)CSC2=C(C#N)C(c3ccco3)C3=C(CC(C)(C)CC3=O)N2)cc1 (stereo not given) | -18 | i | -1 | i | / | / | / | /
CCc1ccc(OC)c(S(=O)(=O)Nc2ccc(Cc3ccncc3)cc2)c1 | 0 | i | -7 | i | / | / | / | /
COc1ccc(NS(=O)(=O)c2ccc3oc(SC4CCOC4=O)nc3c2)cc1 (stereo not given) | -3 | 25* | -3 | i | 37%* | i | -1.1 | -10
COc1ccc(/C=N/N=C/c2ccc(OC)c(OC)c2)cc1OC | 0 | i | -3 | i | / | / | / | /
CC1CCCC(NC(=O)Cn2cc(Br)ccc2=O)C1C (stereo not given) | 0 | / | -4 | i | / | / | / | /
O=C(COC(=O)c1cccc(NC(=O)c2ccco2)c1)c1ccc(Br)cc1 | -3 | 100* | 5 | i | i | i | -0.93 | -10
O=C(Nc1ccc(S(=O)(=O)N2CCOCC2)cc1)C1CCCCC1 | 0 | 25* | 0 | i | i | i | -1 | -4
